SMILES strings stand for the structures.

The experiment addresses T1, Toll-like receptor 7 (Homo sapiens, UniProt Q9NYK1).
T1 sequence (Q9NYK1 whole entry): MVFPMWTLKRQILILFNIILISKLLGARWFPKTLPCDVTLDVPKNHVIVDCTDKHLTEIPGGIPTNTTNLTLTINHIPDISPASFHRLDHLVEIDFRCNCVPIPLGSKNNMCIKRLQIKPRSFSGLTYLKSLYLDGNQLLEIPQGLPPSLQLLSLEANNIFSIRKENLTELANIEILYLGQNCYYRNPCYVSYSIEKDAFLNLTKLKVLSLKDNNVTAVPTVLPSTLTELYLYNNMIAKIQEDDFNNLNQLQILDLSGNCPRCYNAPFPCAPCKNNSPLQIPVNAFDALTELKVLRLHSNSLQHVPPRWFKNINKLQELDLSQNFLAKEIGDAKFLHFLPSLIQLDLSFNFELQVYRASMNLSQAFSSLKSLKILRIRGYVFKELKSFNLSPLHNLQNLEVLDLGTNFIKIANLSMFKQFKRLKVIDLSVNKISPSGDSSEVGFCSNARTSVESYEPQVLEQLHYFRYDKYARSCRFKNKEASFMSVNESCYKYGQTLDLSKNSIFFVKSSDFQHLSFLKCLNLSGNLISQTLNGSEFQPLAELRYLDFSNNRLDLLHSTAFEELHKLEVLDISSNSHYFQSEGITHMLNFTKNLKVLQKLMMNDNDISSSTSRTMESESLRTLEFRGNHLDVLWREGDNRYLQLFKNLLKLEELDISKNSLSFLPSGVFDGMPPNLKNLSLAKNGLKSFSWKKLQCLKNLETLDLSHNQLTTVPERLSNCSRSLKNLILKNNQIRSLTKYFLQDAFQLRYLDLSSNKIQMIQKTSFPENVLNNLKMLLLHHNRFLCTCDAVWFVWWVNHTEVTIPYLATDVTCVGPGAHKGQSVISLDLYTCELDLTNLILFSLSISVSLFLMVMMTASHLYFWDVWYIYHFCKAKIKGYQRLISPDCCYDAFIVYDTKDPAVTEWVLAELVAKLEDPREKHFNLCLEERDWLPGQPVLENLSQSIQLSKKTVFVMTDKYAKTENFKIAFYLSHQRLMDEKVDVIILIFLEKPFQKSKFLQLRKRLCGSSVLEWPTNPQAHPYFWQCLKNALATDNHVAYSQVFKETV
The experiment in a line: Antagonist activity at human TLR7 expressed in HEK293 cells assessed as inhibition of R848-induced NF-kappaB activation-mediated SEAP production after 24 hrs by Quanti-blue-based assay. In outline:
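HEK293 cells stably carrying a human TLR plus an NF-κB-driven SEAP reporter, seeded 5×10^4/well for 24 h at 37 °C, then stimulated: Pam3CSK4 100 µg/mL (TLR1/2), Pam2CSK4 100 µg/mL, poly I:C 5 µg/mL (TLR3), LPS 20 ng/mL (TLR4), flagellin 100 ng/mL (TLR5), R848 1 µg/mL (TLR7, TLR8), CpG-ODN2006 1 µg/mL (TLR9). After 24 h with compound, supernatant mixed with QUANTI-Blue, 1 h 37 °C, OD 620 nm.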
As to `O=C(NNC(=O)c1csc(-c2ccc(C(F)(F)F)cc2)n1)c1ccccn1`, the IC50 (commonly the concentration at which inhibition is half-maximal) came out at 0.99 µM. For `O=C(NNC(=O)c1csc(-c2cccc(Br)c2)n1)c1ccccn1` the value was 0.9 µM; for `CN(C)c1ccc(-c2nc(C(=O)NNC(=O)c3ccccn3)cs2)cc1`, 1.9 µM; for `Nc1nccnc1C(=O)NNC(=O)c1ccc(OC(F)(F)F)cc1`, 27 µM. `O=C(NNC(=O)c1ccccn1)c1ccc(Br)cc1`: the half-maximal inhibitory concentration (IC50) came out at 17 µM.

As for `O=C(NNC(=O)c1csc(-c2ccc(Cl)cc2Cl)n1)c1ccccn1`, the IC50 is 0.26 µM. Then `Nc1nccnc1C(=O)NNC(=O)c1ccc(C(F)(F)F)cc1`, with 25 µM. In the case of `Nc1cccnc1C(=O)NNC(=O)c1cccc(C(F)(F)F)c1`, the IC50 was determined as 16 µM. Then `O=C(NNC(=O)c1ncccc1O)c1cccc(C(F)(F)F)c1`, with 14.2 µM. For `O=C(NNC(=O)c1ccccn1)c1ccc(C(F)(F)F)cc1` the value was 17 µM.

With `O=C(NNC(=O)c1ccccn1)c1ccc(Cl)cc1`, the concentration for half-maximal inhibition (IC50) amounted to 24.7 µM. For `O=C(NNC(=O)c1ncccc1O)c1ccc(OC(F)(F)F)cc1` the value was 7.9 µM; for `O=C(NNC(=O)c1ncccc1O)c1ccc(Cl)cc1`, 27.8 µM. Then `Cc1nc(C(=O)NNC(=O)c2ccc(Cl)cc2)cs1`, with 44.8 µM; and `Cc1nc(C(=O)NNC(=O)c2ccccn2)cs1`, with 30 µM; and `CC(C)c1nc(C(=O)NNC(=O)c2ccccn2)cs1`, with 14 µM. Then `O=C(NNC(=O)c1csc(-c2ccc(F)cc2)n1)c1ccccn1`, with 4.4 µM; and `O=C(NNC(=O)c1csc(-c2ccc(Cl)cc2)n1)c1ccccn1`, with 2.1 µM. On to `Cc1ccc(-c2nc(C(=O)NNC(=O)c3ccccn3)cs2)cc1`, for which the IC50 is 1.83 µM. For `COc1ccc(-c2nc(C(=O)NNC(=O)c3ccccn3)cs2)cc1` the value was 3.09 µM; for `COc1ccc(-c2nc(C(=O)NNC(=O)c3ccccn3)cs2)cc1OC`, 3.9 µM. Take `O=C(NNC(=O)c1csc(-c2cccc(Cl)c2Cl)n1)c1ccccn1`: the half-maximal inhibitory concentration (IC50) is 0.5 µM. For `O=C(NNC(=O)c1csc(-c2cc(Cl)cc(Cl)c2)n1)c1ccccn1` the value was 0.44 µM; for `O=C(NNC(=O)c1csc(-c2cccc(F)c2)n1)c1ccccn1`, 2.6 µM; for `O=C(NNC(=O)c1csc(-c2cccc(C(F)(F)F)c2)n1)c1ccccn1`, 1.02 µM. For `O=C(NNC(=O)c1ncccc1O)c1ccc(Br)cc1` the value was 17.3 µM; for `O=C(NNC(=O)c1csc(-c2cccnc2)n1)c1ccccn1`, 23.2 µM. Turning to `CCc1ccc(-c2nc(C(=O)NNC(=O)c3ccccn3)cs2)cc1`, the half-inhibitory concentration (IC50) was 2.4 µM. For `O=C(NNC(=O)c1csc(-c2cccc(Cl)c2)n1)c1ccccn1` the value was 1 µM; for `Nc1nccnc1C(=O)NNC(=O)c1cccc(C(F)(F)F)c1`, 38 µM. For `O=C(NNC(=O)c1ccccn1)c1cccc(C(F)(F)F)c1` the value was 15 µM. On to `O=C(NNC(=O)c1ncccc1O)c1ccc(C(F)(F)F)cc1`, for which the half-inhibitory concentration (IC50) amounted to 13.4 µM. Then `Cc1nc(C(=O)NNC(=O)c2cccc(Cl)c2)cs1`, with 60 µM. As for `O=C(NNC(=O)c1ccccn1)c1ccc(OC(F)(F)F)cc1`, the half-inhibitory concentration (IC50) amounted to 22 µM. For `O=C(NNC(=O)c1csc(-c2ccccc2)n1)c1ccccn1` the value was 5.8 µM.

Source of the values: BindingDB's records for doi:10.1021/acs.jmedchem.7b01557 (University of Colorado, 2018).
